ChEMBL document CHEMBL1150387, “Development and experimental validation of a docking strategy for the generation of kinase-targeted libraries” (J Med Chem, 2008)

Columns and labels:
[1] = target: Insulin-like growth factor 1 receptor (Homo sapiens) (UniProt P08069); assay: Inhibition of IGF1R at 10 uM by HTRF assay relative to control
Summary of the method: (§1)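 HTRF kinase assay, one panel of kinases. Inhibitor stock 50 µM in 100% DMSO; tested at 10 µM. ATP and substrate at final levels near Km. Final buffer: 50 mM Hepes/NaOH pH 7.4, 40 µM Na3VO4, 0.005% Tween-20, 1 mM DTT, MnCl2 or MgCl2 at kinase-dependent levels. Started by adding ATP/substrate. Reaction run at room temperature, time varied by kinase. Detection mix in 50 mM Hepes pH 7.4, 0.1% BSA, 150 mM KF, incubated ≥1 h at room temperature. Activity expressed as % of uninhibited control; n=2.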

[2] = target: Vascular endothelial growth factor receptor 1 (Homo sapiens) (UniProt P17948); assay: Inhibition of FLT1 at 10 uM by HTRF assay relative to control; summary of the method: as §1
[3] = target: T1, Ephrin type-B receptor 4 (Homo sapiens) (UniProt P54760); assay: Inhibition of EphB4 at 10 uM by HTRF assay relative to control; summary of the method: as §1
T1 sequence (whole entry): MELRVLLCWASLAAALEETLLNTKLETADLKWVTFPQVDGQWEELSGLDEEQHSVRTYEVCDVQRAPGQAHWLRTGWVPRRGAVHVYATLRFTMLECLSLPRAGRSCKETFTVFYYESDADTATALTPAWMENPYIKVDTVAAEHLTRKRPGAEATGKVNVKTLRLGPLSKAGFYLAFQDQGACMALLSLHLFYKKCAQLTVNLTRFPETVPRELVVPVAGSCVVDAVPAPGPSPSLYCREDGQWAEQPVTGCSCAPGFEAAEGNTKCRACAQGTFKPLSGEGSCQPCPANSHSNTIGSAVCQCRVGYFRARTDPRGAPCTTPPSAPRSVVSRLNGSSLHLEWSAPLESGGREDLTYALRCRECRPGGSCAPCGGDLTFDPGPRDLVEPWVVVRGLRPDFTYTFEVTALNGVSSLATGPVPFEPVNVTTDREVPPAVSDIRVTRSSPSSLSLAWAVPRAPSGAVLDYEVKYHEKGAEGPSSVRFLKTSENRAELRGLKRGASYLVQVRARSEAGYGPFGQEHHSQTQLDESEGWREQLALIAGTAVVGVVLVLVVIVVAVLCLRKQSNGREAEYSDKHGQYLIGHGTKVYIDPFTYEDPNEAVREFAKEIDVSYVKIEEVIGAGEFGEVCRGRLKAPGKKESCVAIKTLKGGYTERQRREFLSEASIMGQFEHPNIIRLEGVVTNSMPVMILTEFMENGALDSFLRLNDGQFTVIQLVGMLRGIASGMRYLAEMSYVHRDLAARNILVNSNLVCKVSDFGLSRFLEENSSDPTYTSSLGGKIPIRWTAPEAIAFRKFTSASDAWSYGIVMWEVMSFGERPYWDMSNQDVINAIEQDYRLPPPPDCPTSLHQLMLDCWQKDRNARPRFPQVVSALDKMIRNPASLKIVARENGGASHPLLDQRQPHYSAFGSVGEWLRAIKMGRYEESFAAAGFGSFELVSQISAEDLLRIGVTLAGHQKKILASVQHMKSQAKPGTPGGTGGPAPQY

[4] = target: Mitogen-activated protein kinase 14 (Homo sapiens) (UniProt Q16539); assay: Inhibition of p38alpha at 10 uM by HTRF assay relative to control; summary of the method: as §1
[5] = target: T2, Inhibitor of nuclear factor kappa-B kinase subunit beta (Homo sapiens) (UniProt O14920); assay: Inhibition of IKK-beta at 10 uM by HTRF assay relative to control; summary of the method: as §1
T2 sequence (whole entry): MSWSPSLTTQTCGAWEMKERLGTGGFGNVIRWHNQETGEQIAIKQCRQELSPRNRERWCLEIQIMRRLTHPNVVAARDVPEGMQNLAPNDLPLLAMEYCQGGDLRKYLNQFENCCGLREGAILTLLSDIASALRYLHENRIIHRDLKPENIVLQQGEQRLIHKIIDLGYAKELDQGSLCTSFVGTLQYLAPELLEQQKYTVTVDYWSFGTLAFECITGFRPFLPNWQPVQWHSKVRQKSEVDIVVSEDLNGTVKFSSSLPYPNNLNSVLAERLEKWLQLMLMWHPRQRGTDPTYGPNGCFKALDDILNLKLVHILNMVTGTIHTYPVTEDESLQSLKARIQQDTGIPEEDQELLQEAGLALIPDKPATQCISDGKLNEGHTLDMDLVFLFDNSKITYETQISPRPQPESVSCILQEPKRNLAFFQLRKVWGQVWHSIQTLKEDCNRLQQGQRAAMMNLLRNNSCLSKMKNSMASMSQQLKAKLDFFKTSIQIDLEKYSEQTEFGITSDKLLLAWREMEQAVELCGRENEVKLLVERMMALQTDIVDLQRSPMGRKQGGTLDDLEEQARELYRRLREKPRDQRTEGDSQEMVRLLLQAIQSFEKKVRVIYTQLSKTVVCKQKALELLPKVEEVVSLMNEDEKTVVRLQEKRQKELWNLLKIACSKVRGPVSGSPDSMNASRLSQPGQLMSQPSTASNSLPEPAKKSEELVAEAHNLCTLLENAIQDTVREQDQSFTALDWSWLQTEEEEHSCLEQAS

[6] = target: Serine/threonine-protein kinase Chk2 (Homo sapiens) (UniProt O96017); assay: Inhibition of CHK2 at 10 uM by HTRF assay relative to control; summary of the method: as §1
[7] = target: Calcium/calmodulin-dependent protein kinase type II subunit alpha (Homo sapiens) (UniProt Q9UQM7); assay: Inhibition of CaMK2alpha at 10 uM by HTRF assay relative to control; summary of the method: as §1
[8] = Inhibition of AMPKalpha at 10 uM by HTRF assay relative to control; summary of the method: as §1
[9] = target: Protein kinase C gamma type (Homo sapiens) (UniProt P05129); assay: Inhibition of PKCgamma at 10 uM by HTRF assay relative to control; summary of the method: as §1
[10] = target: RAC-alpha serine/threonine-protein kinase (Homo sapiens) (UniProt P31749); assay: Inhibition of AKT1/PKBalpha at 10 uM by HTRF assay relative to control; summary of the method: as §1
[11] = target: Tyrosine-protein kinase Fes/Fps (Homo sapiens) (UniProt P07332); assay: Inhibition of FES at 10 uM by HTRF assay relative to control; summary of the method: as §1
[12] = target: Tyrosine-protein kinase ABL1 (Homo sapiens) (UniProt P00519); assay: Inhibition of Abl at 10 uM by HTRF assay relative to control; summary of the method: as §1
[13] = target: Vascular endothelial growth factor receptor 2 (Homo sapiens) (UniProt P35968); assay: Inhibition of KDR at 10 uM by HTRF assay relative to control; summary of the method: as §1
Sequence of Vascular endothelial growth factor receptor 2 (Homo sapiens) (P35968 whole entry): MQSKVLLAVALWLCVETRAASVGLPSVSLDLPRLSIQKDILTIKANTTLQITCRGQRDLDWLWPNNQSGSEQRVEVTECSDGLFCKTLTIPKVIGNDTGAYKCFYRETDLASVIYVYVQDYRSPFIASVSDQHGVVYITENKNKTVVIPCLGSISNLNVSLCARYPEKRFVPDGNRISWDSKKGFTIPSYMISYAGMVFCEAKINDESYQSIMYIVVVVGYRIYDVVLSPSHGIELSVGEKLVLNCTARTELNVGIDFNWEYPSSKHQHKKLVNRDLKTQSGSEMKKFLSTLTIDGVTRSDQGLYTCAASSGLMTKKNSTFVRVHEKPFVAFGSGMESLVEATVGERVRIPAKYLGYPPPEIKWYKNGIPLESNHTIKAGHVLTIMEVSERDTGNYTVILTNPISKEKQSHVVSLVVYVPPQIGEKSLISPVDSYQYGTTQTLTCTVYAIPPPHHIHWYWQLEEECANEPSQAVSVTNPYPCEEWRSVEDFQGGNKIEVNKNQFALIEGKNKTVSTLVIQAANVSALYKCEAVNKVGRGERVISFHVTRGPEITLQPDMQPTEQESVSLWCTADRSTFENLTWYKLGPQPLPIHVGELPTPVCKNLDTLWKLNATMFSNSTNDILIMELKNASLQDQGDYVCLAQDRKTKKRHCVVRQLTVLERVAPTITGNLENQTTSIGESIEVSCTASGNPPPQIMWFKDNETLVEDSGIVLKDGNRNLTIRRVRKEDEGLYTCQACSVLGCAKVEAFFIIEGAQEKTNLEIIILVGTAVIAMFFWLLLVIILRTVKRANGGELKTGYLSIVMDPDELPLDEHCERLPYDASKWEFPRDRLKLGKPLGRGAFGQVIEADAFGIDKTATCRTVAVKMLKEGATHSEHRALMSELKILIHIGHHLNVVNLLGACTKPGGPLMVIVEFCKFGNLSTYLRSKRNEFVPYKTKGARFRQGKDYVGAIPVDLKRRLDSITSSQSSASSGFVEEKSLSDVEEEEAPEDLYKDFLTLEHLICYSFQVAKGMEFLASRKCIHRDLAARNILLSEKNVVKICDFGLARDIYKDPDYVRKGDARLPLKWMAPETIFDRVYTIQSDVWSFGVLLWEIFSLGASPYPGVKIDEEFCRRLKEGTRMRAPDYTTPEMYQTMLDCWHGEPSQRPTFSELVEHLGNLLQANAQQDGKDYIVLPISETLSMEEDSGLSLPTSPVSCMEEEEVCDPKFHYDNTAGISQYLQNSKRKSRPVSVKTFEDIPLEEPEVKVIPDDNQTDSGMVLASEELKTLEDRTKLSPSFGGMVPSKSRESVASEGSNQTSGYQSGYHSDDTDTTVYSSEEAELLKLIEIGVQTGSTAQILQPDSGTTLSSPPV

Sequence of Vascular endothelial growth factor receptor 1 (Homo sapiens) (P17948 whole entry): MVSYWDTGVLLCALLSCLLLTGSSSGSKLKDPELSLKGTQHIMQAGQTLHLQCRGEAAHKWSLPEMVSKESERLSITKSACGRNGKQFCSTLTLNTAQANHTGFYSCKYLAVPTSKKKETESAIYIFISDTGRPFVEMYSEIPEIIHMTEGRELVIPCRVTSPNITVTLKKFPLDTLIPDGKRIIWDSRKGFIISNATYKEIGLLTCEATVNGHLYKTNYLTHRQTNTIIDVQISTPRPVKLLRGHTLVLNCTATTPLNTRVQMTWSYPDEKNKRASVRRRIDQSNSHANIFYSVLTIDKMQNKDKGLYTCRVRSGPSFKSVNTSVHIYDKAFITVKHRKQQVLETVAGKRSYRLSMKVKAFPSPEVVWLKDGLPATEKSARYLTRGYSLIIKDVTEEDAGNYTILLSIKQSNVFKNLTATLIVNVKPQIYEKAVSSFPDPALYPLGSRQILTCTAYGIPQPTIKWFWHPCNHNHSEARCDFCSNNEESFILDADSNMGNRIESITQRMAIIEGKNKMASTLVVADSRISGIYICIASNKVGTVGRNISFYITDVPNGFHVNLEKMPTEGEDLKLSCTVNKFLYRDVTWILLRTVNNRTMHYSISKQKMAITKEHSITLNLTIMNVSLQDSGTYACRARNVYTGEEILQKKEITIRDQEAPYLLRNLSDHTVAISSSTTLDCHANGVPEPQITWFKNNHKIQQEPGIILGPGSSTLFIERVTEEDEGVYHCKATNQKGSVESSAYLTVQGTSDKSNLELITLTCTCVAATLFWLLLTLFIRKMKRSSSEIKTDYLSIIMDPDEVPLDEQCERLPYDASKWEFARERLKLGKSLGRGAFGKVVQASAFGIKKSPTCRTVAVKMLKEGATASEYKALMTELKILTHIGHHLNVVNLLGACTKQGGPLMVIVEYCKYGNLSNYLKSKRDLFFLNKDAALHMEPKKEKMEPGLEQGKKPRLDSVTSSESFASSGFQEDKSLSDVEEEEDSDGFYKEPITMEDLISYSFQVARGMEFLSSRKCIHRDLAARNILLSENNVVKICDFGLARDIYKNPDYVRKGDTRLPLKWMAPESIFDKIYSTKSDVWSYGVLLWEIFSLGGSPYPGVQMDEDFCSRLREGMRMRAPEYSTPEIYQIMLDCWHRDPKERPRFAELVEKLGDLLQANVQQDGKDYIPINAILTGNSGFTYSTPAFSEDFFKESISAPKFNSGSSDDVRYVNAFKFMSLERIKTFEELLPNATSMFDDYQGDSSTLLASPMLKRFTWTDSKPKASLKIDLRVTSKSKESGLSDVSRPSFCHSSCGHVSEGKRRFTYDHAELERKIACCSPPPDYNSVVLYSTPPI
Sequence of Tyrosine-protein kinase Fes/Fps (Homo sapiens) (P07332 whole entry): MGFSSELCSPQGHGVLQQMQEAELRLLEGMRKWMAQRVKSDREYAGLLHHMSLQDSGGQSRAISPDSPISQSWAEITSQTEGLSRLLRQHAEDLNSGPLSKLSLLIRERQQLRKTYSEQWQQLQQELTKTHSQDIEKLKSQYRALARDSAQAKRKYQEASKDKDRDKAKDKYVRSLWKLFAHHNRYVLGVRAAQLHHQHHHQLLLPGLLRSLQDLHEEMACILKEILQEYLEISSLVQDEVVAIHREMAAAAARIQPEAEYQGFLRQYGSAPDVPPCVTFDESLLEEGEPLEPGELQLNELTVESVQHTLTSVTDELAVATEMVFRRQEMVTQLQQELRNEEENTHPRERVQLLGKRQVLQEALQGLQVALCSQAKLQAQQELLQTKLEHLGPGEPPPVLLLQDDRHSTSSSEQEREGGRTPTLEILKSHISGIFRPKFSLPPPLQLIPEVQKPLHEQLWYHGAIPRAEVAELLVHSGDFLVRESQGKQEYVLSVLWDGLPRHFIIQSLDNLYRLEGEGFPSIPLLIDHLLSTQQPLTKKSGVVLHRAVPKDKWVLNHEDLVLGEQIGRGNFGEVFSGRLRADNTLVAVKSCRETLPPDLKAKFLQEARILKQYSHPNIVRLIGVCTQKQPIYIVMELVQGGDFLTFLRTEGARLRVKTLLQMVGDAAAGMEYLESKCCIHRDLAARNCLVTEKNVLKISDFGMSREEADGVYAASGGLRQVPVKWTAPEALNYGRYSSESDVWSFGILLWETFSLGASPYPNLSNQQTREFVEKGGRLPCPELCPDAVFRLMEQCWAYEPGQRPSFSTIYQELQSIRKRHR
Sequence of Tyrosine-protein kinase ABL1 (Homo sapiens) (P00519 whole entry): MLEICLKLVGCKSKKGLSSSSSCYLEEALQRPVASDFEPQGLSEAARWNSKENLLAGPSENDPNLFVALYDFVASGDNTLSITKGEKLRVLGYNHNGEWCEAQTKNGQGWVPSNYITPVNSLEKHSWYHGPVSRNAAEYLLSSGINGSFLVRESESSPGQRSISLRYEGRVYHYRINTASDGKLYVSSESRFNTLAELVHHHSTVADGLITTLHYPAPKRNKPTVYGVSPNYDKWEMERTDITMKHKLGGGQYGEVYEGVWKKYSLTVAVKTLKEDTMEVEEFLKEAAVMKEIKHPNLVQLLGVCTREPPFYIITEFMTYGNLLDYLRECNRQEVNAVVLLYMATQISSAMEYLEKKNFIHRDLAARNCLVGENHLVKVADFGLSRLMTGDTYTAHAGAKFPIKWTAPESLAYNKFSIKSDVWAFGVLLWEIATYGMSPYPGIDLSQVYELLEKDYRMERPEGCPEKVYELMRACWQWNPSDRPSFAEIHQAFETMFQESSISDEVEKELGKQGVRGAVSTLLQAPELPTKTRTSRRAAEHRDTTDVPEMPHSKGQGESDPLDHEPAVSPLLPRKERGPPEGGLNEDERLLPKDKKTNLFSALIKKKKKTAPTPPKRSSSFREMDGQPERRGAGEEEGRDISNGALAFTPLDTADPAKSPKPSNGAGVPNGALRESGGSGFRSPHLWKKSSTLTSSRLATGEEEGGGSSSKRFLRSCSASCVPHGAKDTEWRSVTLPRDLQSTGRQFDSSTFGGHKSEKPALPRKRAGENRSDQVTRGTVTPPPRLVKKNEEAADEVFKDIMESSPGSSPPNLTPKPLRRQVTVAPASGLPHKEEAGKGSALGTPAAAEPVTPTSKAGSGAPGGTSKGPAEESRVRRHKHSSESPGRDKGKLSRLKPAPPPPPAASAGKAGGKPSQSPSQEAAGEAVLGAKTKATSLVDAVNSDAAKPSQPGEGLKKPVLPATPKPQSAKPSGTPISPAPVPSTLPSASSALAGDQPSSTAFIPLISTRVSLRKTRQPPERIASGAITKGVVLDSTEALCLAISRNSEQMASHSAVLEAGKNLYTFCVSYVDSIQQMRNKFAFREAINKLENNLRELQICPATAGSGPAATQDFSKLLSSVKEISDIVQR
Sequence of Mitogen-activated protein kinase 14 (Homo sapiens) (Q16539 whole entry): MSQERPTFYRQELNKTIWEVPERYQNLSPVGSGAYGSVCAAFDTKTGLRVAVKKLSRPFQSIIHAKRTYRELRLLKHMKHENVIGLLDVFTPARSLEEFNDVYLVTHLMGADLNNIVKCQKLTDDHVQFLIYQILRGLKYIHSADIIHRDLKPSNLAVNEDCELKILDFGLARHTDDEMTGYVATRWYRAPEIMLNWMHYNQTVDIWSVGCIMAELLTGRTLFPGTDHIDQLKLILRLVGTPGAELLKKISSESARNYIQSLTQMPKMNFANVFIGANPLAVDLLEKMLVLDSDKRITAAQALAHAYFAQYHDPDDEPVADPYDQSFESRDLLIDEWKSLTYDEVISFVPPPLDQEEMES

CN(CCCn1ccnc1)C(=O)[C@@H]1CCCN1c1nccc(Nc2ccccc2)n1
inhibition [1]: 0%
inhibition [2]: 4%
inhibition [3]: 0%
inhibition [4]: 1%
inhibition [5]: 3%
inhibition [6]: 5%
inhibition [7]: 0%
inhibition [8]: 15%
inhibition [9]: 0%
inhibition [10]: 0%
inhibition [11]: 1%
inhibition [12]: 2%
inhibition [13]: 3%

Nc1nc(N2CCOCC2)cc(N2CCC(C(=O)NCCc3ccc(O)cc3)CC2)n1
inhibition [1]: 0%
inhibition [2]: 0%
inhibition [3]: 0%
inhibition [4]: 8%
inhibition [5]: 4%
inhibition [6]: 0%
inhibition [7]: 0%
inhibition [8]: 12%
inhibition [9]: 0%
inhibition [10]: 2%
inhibition [11]: 6%
inhibition [12]: 6%
inhibition [13]: 7%

Cc1cccc(Oc2ccnc(N3CCN(C(=O)c4c(C)noc4C)CC3)n2)c1
inhibition [1]: 0%
inhibition [2]: 7%
inhibition [3]: 0%
inhibition [4]: 0%
inhibition [5]: 3%
inhibition [6]: 3%
inhibition [7]: 0%
inhibition [8]: 6%
inhibition [9]: 3%
inhibition [10]: 1%
inhibition [11]: 7%
inhibition [12]: 0%
inhibition [13]: 18%

Cc1cccc(Oc2ccnc(N3CCC[C@H]3C(=O)NCCCn3ccnc3)n2)c1
inhibition [1]: 8%
inhibition [2]: 0%
inhibition [3]: 0%
inhibition [4]: 3%
inhibition [5]: 2%
inhibition [6]: 0%
inhibition [7]: 0%
inhibition [8]: 9%
inhibition [9]: 1%
inhibition [10]: 0%
inhibition [11]: 2%
inhibition [12]: 5%
inhibition [13]: 11%

Cc1cccc(Oc2ccnc(N3CCN(CC(=O)Nc4cccc5c4CCCC5)CC3)n2)c1
inhibition [1]: 0%
inhibition [2]: 0%
inhibition [3]: 0%
inhibition [4]: 16%
inhibition [5]: 0%
inhibition [6]: 3%
inhibition [7]: 0%
inhibition [8]: 0%
inhibition [9]: 5%
inhibition [10]: 1%
inhibition [11]: 23%
inhibition [12]: 1%
inhibition [13]: 0%

Cc1cccc(N(C)c2cc(Nc3ccc(CC(=O)Nc4ccc5ncsc5c4)cc3)ncn2)c1
inhibition [1]: 0%
inhibition [2]: 22%
inhibition [3]: 0%
inhibition [4]: 57%
inhibition [5]: 0%
inhibition [6]: 0%
inhibition [7]: 0%
inhibition [8]: 0%
inhibition [9]: 5%
inhibition [10]: 0%
inhibition [11]: 24%
inhibition [12]: 18%
inhibition [13]: 40%

O=C(NC[C@@H]1CCCO1)c1cccc(Nc2nccc(Nc3ccc4ncsc4c3)n2)c1
inhibition [1]: 83%
inhibition [2]: 87%
inhibition [3]: 57%
inhibition [4]: 12%
inhibition [5]: 45%
inhibition [6]: 13%
inhibition [7]: 0%
inhibition [8]: 36%
inhibition [9]: 30%
inhibition [10]: 0%
inhibition [11]: 90%
inhibition [12]: 44%
inhibition [13]: 95%

O=C(c1nc(SCc2ccc(Cl)cc2)n2ccccc12)N1CCN(c2ncnc3c2CN(Cc2ccccc2)CC3)CC1
inhibition [1]: 0%
inhibition [2]: 0%
inhibition [3]: 0%
inhibition [4]: 5%
inhibition [5]: 2%
inhibition [6]: 0%
inhibition [7]: 0%
inhibition [8]: 1%
inhibition [9]: 4%
inhibition [10]: 0%
inhibition [11]: 0%
inhibition [12]: 13%
inhibition [13]: 10%

Nc1nc(Nc2ccc3ncsc3c2)cc(N2CCC[C@H]2C(=O)N[C@@H](CO)c2ccccc2)n1
inhibition [1]: 7%
inhibition [2]: 5%
inhibition [3]: 0%
inhibition [4]: 7%
inhibition [5]: 4%
inhibition [6]: 2%
inhibition [7]: 0%
inhibition [8]: 20%
inhibition [9]: 1%
inhibition [10]: 0%
inhibition [11]: 3%
inhibition [12]: 0%
inhibition [13]: 10%

Clc1ccc2sc(CN3CCN(c4ncnc5c4CN(Cc4ccccc4)CC5)CC3)cc2c1
inhibition [1]: 0%
inhibition [2]: 0%
inhibition [3]: 0%
inhibition [4]: 10%
inhibition [5]: 10%
inhibition [6]: 0%
inhibition [7]: 0%
inhibition [8]: 16%
inhibition [9]: 2%
inhibition [10]: 2%
inhibition [11]: 6%
inhibition [12]: 1%
inhibition [13]: 11%

COc1cccc(Nc2cc(N3CCC[C@H]3C(=O)NCCc3ccc(O)cc3)nc(N)n2)c1
inhibition [1]: 0%
inhibition [2]: 2%
inhibition [3]: 0%
inhibition [4]: 8%
inhibition [5]: 4%
inhibition [6]: 0%
inhibition [7]: 0%
inhibition [8]: 9%
inhibition [9]: 5%
inhibition [10]: 1%
inhibition [11]: 4%
inhibition [12]: 6%
inhibition [13]: 6%

Cc1cccc(Nc2cc(Nc3cccc(C(=O)N(CC(C)O)CC(C)O)c3)ncn2)c1 (centres undefined)
inhibition [1]: 0%
inhibition [2]: 83%
inhibition [3]: 0%
inhibition [4]: 11%
inhibition [5]: 7%
inhibition [6]: 1%
inhibition [7]: 0%
inhibition [8]: 6%
inhibition [9]: 1%
inhibition [10]: 2%
inhibition [11]: 20%
inhibition [12]: 75%
inhibition [13]: 83%

COC[C@@H]1CCCN1C(=O)[C@@H]1CCCN1c1nccc(Nc2ccccc2)n1
inhibition [1]: 0%
inhibition [2]: 1%
inhibition [3]: 0%
inhibition [4]: 0%
inhibition [5]: 6%
inhibition [6]: 3%
inhibition [7]: 0%
inhibition [8]: 15%
inhibition [9]: 0%
inhibition [10]: 0%
inhibition [11]: 8%
inhibition [12]: 3%
inhibition [13]: 4%

O=C(COc1ccccc1)N1CCN(c2nccc(Nc3ccc4ncsc4c3)n2)CC1
inhibition [1]: 0%
inhibition [2]: 3%
inhibition [3]: 0%
inhibition [4]: 7%
inhibition [5]: 10%
inhibition [6]: 6%
inhibition [7]: 0%
inhibition [8]: 49%
inhibition [9]: 14%
inhibition [10]: 1%
inhibition [11]: 18%
inhibition [12]: 8%
inhibition [13]: 35%

Cc1cccc(Nc2nccc3c2CN(C(=O)c2cc(C)n(C)c2C)CC3)c1
inhibition [1]: 0%
inhibition [2]: 0%
inhibition [3]: 0%
inhibition [4]: 0%
inhibition [5]: 0%
inhibition [6]: 0%
inhibition [7]: 0%
inhibition [8]: 1%
inhibition [9]: 4%
inhibition [10]: 0%
inhibition [11]: 2%
inhibition [12]: 0%
inhibition [13]: 0%

Cc1cccc(Nc2nccc(Nc3cccc(C(=O)N(C)CCc4ccccn4)c3)n2)c1
inhibition [1]: 87%
inhibition [2]: 34%
inhibition [3]: 5%
inhibition [4]: 3%
inhibition [5]: 9%
inhibition [6]: 0%
inhibition [7]: 0%
inhibition [8]: 17%
inhibition [9]: 14%
inhibition [10]: 0%
inhibition [11]: 75%
inhibition [12]: 38%
inhibition [13]: 81%

CN(C)c1ccc(C(=O)N2CCN(c3ncnc4c3CN(Cc3ccccc3)CC4)CC2)c2ccccc12
inhibition [1]: 0%
inhibition [2]: 0%
inhibition [3]: 0%
inhibition [4]: 4%
inhibition [5]: 1%
inhibition [6]: 6%
inhibition [7]: 0%
inhibition [8]: 0%
inhibition [9]: 4%
inhibition [10]: 4%
inhibition [11]: 2%
inhibition [12]: 8%
inhibition [13]: 3%

Nc1nc(Nc2ccc3ncsc3c2)cc(N2CCC[C@H]2C(=O)NCCc2cccc(I)c2)n1
inhibition [1]: 0%
inhibition [2]: 1%
inhibition [3]: 0%
inhibition [4]: 10%
inhibition [5]: 4%
inhibition [6]: 1%
inhibition [7]: 0%
inhibition [8]: 6%
inhibition [9]: 0%
inhibition [10]: 0%
inhibition [11]: 8%
inhibition [12]: 7%
inhibition [13]: 17%
